Results from different studies.
Lines come from different studies, so protocols differ.
Target: Serine/threonine-protein kinase WNK2 (WNK2, Homo sapiens, UniProt Q9Y3S1)

SMILES	read-out	action	method	tested at	measurement	value
CCN(CC)CCNC(=O)c1c(C)[nH]c(/C=C2\C(=O)Nc3ccc(F)cc32)c1C	enzyme activity	inhibitor		0.3 µM	inhibition	3%
CCCOc1ccc(OC)c(F)c1C(=O)c1ccc(C(=O)N[C@@H]2CNC[C@H]2NC(=O)c2ccc3[nH]ncc3c2)cc1	enzyme activity	inhibitor		10 µM	remaining activity	92%
COCCOc1nc(-c2ccc(Cl)nc2)nc2c1CN(C(=O)c1ncn3ccccc13)CC2	cell-free assay		competition with immobilised ligand	0.1 µM	remaining binding	100%
CC(C)(C)c1nc(-c2cccc(NS(=O)(=O)c3c(F)cccc3F)c2F)c(-c2ccnc(N)n2)s1	enzyme activity	inhibitor	radiometric	1 µM	remaining activity	103%
CCCS(=O)(=O)Nc1ccc(F)c(C(=O)c2c[nH]c3ncc(-c4ccc(Cl)cc4)cc23)c1F	enzyme activity	inhibitor		1 µM	inhibition	< 10%
Cc1ccc(Nc2nccc(N(C)c3ccc4c(C)n(C)nc4c3)n2)cc1S(N)(=O)=O	enzyme activity	inhibitor		0.3 µM	inhibition	2%
O=C(Nc1cnc(Oc2ccc(F)cc2)nc1)N1CCc2ncccc2[C@@H]1c1ccc(F)cc1	cell-free assay		competition with immobilised ligand	1 µM	remaining binding	79%
Cc1ccc(NC(=O)c2ccc(C)c(C(F)(F)F)c2)cc1C#Cc1nn(C2CCC(O)CC2)c2ncnc(N)c12 (stereo not drawn)	cell-free assay			10 µM	remaining signal	105%
Cc1sc(C(=O)NC2COC2)cc1-n1cc(NC(=O)Nc2c(F)cccc2Cl)cn1	enzyme activity	inhibitor		10 µM	remaining activity	91.1%
O=C1NC(=O)c2cc(Nc3ccc(F)cc3)c(Nc3ccc(F)cc3)cc21	cell-free assay			0.5 µM	remaining signal	110%
CC(=O)N1CCC(c2ccc(C(=O)NC(=N)N)cc2C(F)(F)F)CC1	cell-free assay		competition with immobilised ligand	1 µM	remaining binding	98%
CC(C)(O)[C@H]1CC[C@H](Nc2ccc3ncc(-c4cccc(C(F)(F)F)c4)n3n2)CC1	enzyme activity	inhibitor		1 µM	remaining activity	86.2%
O=C(N1CCS(=O)(=O)CC1)N1C[C@H](c2ccc(OC(F)(F)F)cc2)C[C@H](c2nc(C3CC3)no2)C1	cell-free assay		competition with immobilised ligand	1 µM	remaining binding	73%
CN(c1nccc(-c2cnn3ncccc23)n1)C1CC1	binding			1 µM	remaining binding	100%
O=C(NC[C@@H]1[C@H]2CN(C(=O)OCc3cc(C(F)(F)F)cc(C(F)(F)F)c3)C[C@@H]12)c1ccc2[nH]nnc2c1	cell-free assay		competition with immobilised ligand	1 µM	remaining binding	84%
CNC(=O)c1cc(Oc2ccc(NC(=O)Nc3ccc(Cl)c(C(F)(F)F)c3)cc2)ccn1	enzyme activity	inhibitor		0.3 µM	inhibition	1%
COc1cccc(CNC(=O)c2nc3scc(COCc4ccc(C(=O)O)cc4)c3c(=O)[nH]2)c1	cell-free assay		competition with immobilised ligand	1 µM	remaining binding	54.2%
Cc1cnc(NC2CCOCC2)nc1-n1cnc(C(=O)NC(CN)c2cc(F)cc(Cl)c2)c1 (stereo not drawn)	enzyme activity	inhibitor	radiometric	1 µM	remaining activity	85%
